pIC50: −log10 of the molar value. Converted amounts (≈) assume the structure as drawn. The source made the active and inactive calls. The rule behind the calls is not given here.
How the values were obtained:
Toxoplasma gondii [1] = assay: Antiapicomplexan activity against Toxoplasma gondii RH tachyzoites infected in HFF cells assessed as [3H]-uracil incorporation after 24 hrs by scintillation luminescence counter; assay type: functional
Summary of the method: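 Confluent HFF monolayers in IMDM-C (10% FBS) infected with 3,500 needle-released tachyzoites per well. Compounds from 10 mM DMSO stocks, diluted in medium (final DMSO ≤0.1%), were added 1 h after infection, with 0.1% DMSO as vehicle control. [3H]-uracil (25 µL of 0.1 mCi/mL) was added 24 h before harvest onto glass-fibre filters and counted by scintillation. Cultures were kept at 33°C or 37°C, 5% CO2.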

Plasmodium falciparum [2] = assay: Antiapicomplexan activity against chloroquine-sensitive Plasmodium falciparum D6 assessed as growth inhibition after 72 hrs by MSF assay; assay type: functional, organism-based; conditions: D6, 72 h
Summary of the method: (§1)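 P. falciparum D6 or TM91-C235, late-ring/early-trophozoite stage, cultured at 0.3% parasitemia and 2% hematocrit on predosed plates. Twelve two-fold dilutions spanned 0.5–10000 ng/ml final, in quadruplicate, with chloroquine control. Incubation 72 h at 37°C under 5% CO2/5% O2/90% N2. Lysis buffer with SYBR Green I (10x final) was added, then 24 h dark at room temperature. IC50 from fluorescence by sigmoidal variable-slope regression.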

Toxoplasma gondii [3] = assay: Parasitocidal activity against Toxoplasma gondii RH tachyzoites expressing yellow fluorescent protein infected in HFF cells at 1 uM administered for 4 days followed by compound wash out measured after 11 to 25 days; assay type: functional, organism-based
Summary of the method: (§2)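 RH-YFP tachyzoites in HFF cells given compound at 1 μM under one of four regimens: 4 days then removal; 10 days then removal; refreshed at day 4 and removed at day 10; or maintained throughout. Parasite growth was followed as YFP fluorescence over time.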

Toxoplasma gondii [4] = assay: Antiapicomplexan activity against Toxoplasma gondii THdhxgTRP tachyzoites harboring insertional mutation assessed as growth inhibition after 6 weeks; assay type: functional, organism-based
Toxoplasma gondii [5] = assay: Parasitocidal activity against Toxoplasma gondii RH tachyzoites expressing yellow fluorescent protein infected in HFF cells at 1 uM administered for 10 days followed by compound wash out measured after 11 to 25 days; assay type: functional, organism-based; summary of the method: as §2
HFF = assay: Cytotoxicity against HFF cells assessed as survival by WST1 assay; assay type: cell-based; conditions: human
Summary of the method: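 Confluent HFF cells were treated with compounds at the concentrations used in the challenge assays. On the final day WST-1 reagent was added, followed by 1 h incubation in the dark at 37°C and absorbance reading at 420 nm.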

Toxoplasma gondii [6] = assay: Parasitocidal activity against Toxoplasma gondii RH tachyzoites expressing yellow fluorescent protein infected in HFF cells at 1 uM administered for 4 days followed by compound refreshment on day 4 and compound wash out on day 10 measured after 11 to 25 days; assay type: functional, organism-based; summary of the method: as §2
Plasmodium falciparum [7] = assay: Antiapicomplexan activity against chloroquine-resistant Plasmodium falciparum TM91-C235 assessed as growth inhibition after 72 hrs by MSF assay; assay type: functional, organism-based; conditions: TM91-C235, 72 h; summary of the method: as §1
Toxoplasma gondii [8] = assay: Antiapicomplexan activity against Toxoplasma gondii RH tachyzoites expressing yellow fluorescent protein infected in HFF cells after 72 hrs by fluorescence assay; assay type: functional, organism-based
Summary of the method: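 Confluent HFF monolayers in IMDM-C (10% FBS) infected with 3,500 RH-YFP tachyzoites per well. Compounds were added 1 h later from 10 mM DMSO stocks, final DMSO ≤0.1%. Pyrimethamine/sulfadiazine and 0.1% DMSO served as controls. After 72 h YFP fluorescence was read (ex 514, em 540 nm, bottom optics), giving MIC50/MIC90 ranges. Plates held at 33°C or 37°C, 5% CO2.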

Toxoplasma gondii [9] = assay: Parasitocidal activity against Toxoplasma gondii RH tachyzoites expressing yellow fluorescent protein infected in HFF cells assessed as parasite growth inhibition at 1 uM administered for 25 days followed by compound wash out; assay type: functional, organism-based; summary of the method: as §2
Mus musculus = assay: Toxicity in HLA B07 transgenic mouse assessed as survival at 25 to 100 mg/kg, po administered for 9 days measured after day 10; assay type: organism-based; design: dose 25-100 mg/kg, route oral; conditions: in vivo, 216 h
Toxoplasma gondii [10] = assay: Antiapicomplexan activity against Toxoplasma gondii ME49 oocysts infected in HLA B07 transgenic mouse assessed as increase in survival at 25 to 100 mg/kg, po; assay type: functional, organism-based
Summary of the method: (§3)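 Female B7 mice (~25 g), 5 per group, given 100 ME49 or TgGoatUS4 oocysts by oral gavage, plus 100 mg/kg (2.5 mg/mL) or 25 mg/kg ([…]) of test compound as 1.0 mL oral-gavage suspension. Vehicle DMSO 1.0%/PEG 400 5.0%/0.5% CMC 94.0%. Infected untreated and drug-only groups included. Mice observed daily and day of death recorded. Impression smears examined for tachyzoites.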

Toxoplasma gondii [11] = assay: Antiapicomplexan activity against Toxoplasma gondii TgGoatUS4 oocysts infected in HLA B07 transgenic mouse assessed as increase in survival at 25 to 100 mg/kg, po; assay type: functional, organism-based; summary of the method: as §3

SMILES	MIC50 (Toxoplasma gondii [1]) [µM]	MIC90 (Toxoplasma gondii [1]) [µM]	further results
C#Cc1cccc(NC(=O)c2cc(Cl)ccc2O)c1	> 1	> 1	
Nc1ccc(NC(=O)c2cc(Cl)ccc2O)c(Cl)c1	> 1	> 1	
COc1ccc(NC(=O)c2cc(Cl)ccc2O)c(OC)c1OC	> 1	> 1	
O=C(Oc1ccc(Cl)cc1C(=O)Nc1ccc([N+](=O)[O-])cc1Cl)c1ccccc1	0.061 (≈ 0.0263 µg/mL)	0.125 (≈ 0.0539 µg/mL)	pIC50 (Plasmodium falciparum [2]): 6.11; Activity (Toxoplasma gondii [3]): Active; growth inhibition (GI) (Toxoplasma gondii [4]): Active; Activity (Toxoplasma gondii [5]): Active; Activity (HFF): > 1000 nM; Activity (Toxoplasma gondii [6]): Active; pIC50 (Plasmodium falciparum [7]): 6.16; pIC50 (Toxoplasma gondii [8]): 7.21; IC90 (Toxoplasma gondii [8]): 125 nM; Activity (Toxoplasma gondii [9]): Active
O=C(Nc1cccc(Cc2ccccc2)c1)c1cc(Cl)ccc1O	0.75 (≈ 0.253 µg/mL)	0.75 (≈ 0.253 µg/mL)	
O=c1[nH]c(=O)c2nc[nH]c2[nH]1			growth inhibition (GI) (Toxoplasma gondii [4]): Active
O=C(Nc1cc(F)cc(F)c1)c1cc(Cl)ccc1O	> 1	> 1	
CCOc1cccc(NC(=O)c2cc(F)ccc2O)c1	> 1	> 1	
O=C(Nc1ccc([N+](=O)[O-])cc1Cl)c1cc(Cl)ccc1O [NICLOSAMIDE]	0.2 (≈ 0.0654 µg/mL)	0.2 (≈ 0.0654 µg/mL)	
COc1ccc(NC(=O)c2cc(Cl)ccc2O)cc1OC	> 1	> 1	
O=C(Nc1cc(Cl)cc(Cl)c1)c1cc(Cl)ccc1O	0.25 (≈ 0.0791 µg/mL)	0.25 (≈ 0.0791 µg/mL)	
O=C(Nc1cccc(Br)c1)c1cc(Cl)ccc1O	0.5 (≈ 0.163 µg/mL)	0.75 (≈ 0.245 µg/mL)	
Cc1cc(C)cc(NC(=O)c2cc(Cl)ccc2O)c1	> 1	> 1	
O=C(Nc1cccc(F)c1)c1cc(Cl)ccc1O	0.5 (≈ 0.133 µg/mL)	0.75 (≈ 0.199 µg/mL)	
C=Cc1cccc(NC(=O)c2cc(Cl)ccc2O)c1	0.25 (≈ 0.0684 µg/mL)	0.75 (≈ 0.205 µg/mL)	
C#Cc1cc(NC(=O)c2cc(Cl)ccc2O)ccc1F	> 1	> 1	
Cc1ccc(O)c(C(=O)Nc2ccc([N+](=O)[O-])cc2Cl)c1	0.25 (≈ 0.0767 µg/mL)	0.25 (≈ 0.0767 µg/mL)	
O=C(Nc1cccc(Oc2ccccc2)c1)c1cc(Cl)ccc1O	> 1	> 1	
COc1ccc(F)cc1C(=O)Nc1ccc([N+](=O)[O-])cc1F	> 1	> 1	
COc1ccc(F)cc1C(=O)Nc1ccc([N+](=O)[O-])cc1Cl	> 1	> 1	

SMILES	MIC50 (Toxoplasma gondii [1]) [µM]	MIC90 (Toxoplasma gondii [1]) [µM]	further results
N#Cc1cccc(NC(=O)c2cc(Cl)ccc2O)c1	> 1	> 1	
CN1CCN(C(=O)Oc2ccc(Cl)cc2C(=O)Nc2ccc([N+](=O)[O-])cc2Cl)CC1	0.5 (≈ 0.227 µg/mL)	0.75 (≈ 0.34 µg/mL)	
CN(CC(=O)NN)C(=O)Oc1ccc(Cl)cc1C(=O)Nc1ccc([N+](=O)[O-])cc1Cl.Cl	0.016	0.125	Activity (Toxoplasma gondii [5]): Active; Activity (HFF): > 1000 nM; Activity (Mus musculus): Non-toxic; Activity (Toxoplasma gondii [6]): Active; pIC50 (Plasmodium falciparum [7]): 5.57; pIC50 (Toxoplasma gondii [8]): 7.80; IC90 (Toxoplasma gondii [8]): 125 nM; Activity (Toxoplasma gondii [10]): Active
COC(=O)[C@@H]1CCCN1C(=O)Oc1ccc(Cl)cc1C(=O)Nc1ccc([N+](=O)[O-])cc1Cl	> 1	> 1	
O=C(Nc1ccc([N+](=O)[O-])cc1Cl)c1cc(Cl)ccc1OC(=O)N1CCOCC1	> 1	> 1	
CCOc1cccc(NC(=O)c2cc(Cl)ccc2O)c1	> 1	> 1	
COc1ccc(C)c(NC(=O)c2cc(Cl)ccc2O)c1	> 1	> 1	
O=C(Nc1cccc(Cl)c1)c1cc(I)cc(I)c1O	> 1	> 1	
CCc1cccc(NC(=O)c2cc(Cl)ccc2O)c1	0.25 (≈ 0.0689 µg/mL)	0.5 (≈ 0.138 µg/mL)	
O=C(Nc1cccc(OC(C(F)(F)F)C(F)(F)F)c1)c1cc(Cl)ccc1O	> 1	> 1	
O=C(Nc1ccc([N+](=O)[O-])cc1Cl)c1ccccc1O	> 1	> 1	
O=C(Nc1cccc(C(F)(F)F)c1)c1cc(Cl)ccc1O	0.25 (≈ 0.0789 µg/mL)	0.25 (≈ 0.0789 µg/mL)	
O=C(Nc1ccc(Cl)cc1F)c1cc(Cl)ccc1O	> 1	0.5 (≈ 0.15 µg/mL)	
N#Cc1ccc(Cl)c(NC(=O)c2cc(Cl)ccc2O)c1	0.5 (≈ 0.154 µg/mL)	0.75 (≈ 0.23 µg/mL)	
CC(C)Oc1cccc(NC(=O)c2cc(Cl)ccc2O)c1	> 1	> 1	
Cc1cccc(NC(=O)c2cc(Cl)ccc2O)c1	> 1	> 1	
O=C(Nc1cc(C(F)(F)F)cc(C(F)(F)F)c1)c1cc(Cl)ccc1O [IMD-0354]	0.016 (≈ 0.00614 µg/mL)	0.125 (≈ 0.048 µg/mL)	pIC50 (Plasmodium falciparum [2]): 5.85; Activity (Toxoplasma gondii [3]): Active; growth inhibition (GI) (Toxoplasma gondii [4]): Active; Activity (Toxoplasma gondii [5]): Active; Activity (HFF): > 1000 nM; Activity (Toxoplasma gondii [6]): Active; pIC50 (Plasmodium falciparum [7]): 5.89; pIC50 (Toxoplasma gondii [8]): 7.80; IC90 (Toxoplasma gondii [8]): 125 nM; Activity (Toxoplasma gondii [9]): Active
O=C(Nc1ccc2c(c1)OCCO2)c1cc(Cl)ccc1O	> 1	> 1	
CN(CC(=O)NN)C(=O)Oc1ccc(Cl)cc1C(=O)Nc1cc(C(F)(F)F)cc(C(F)(F)F)c1.Cl	0.125	0.125	growth inhibition (GI) (Toxoplasma gondii [4]): Active; Activity (HFF): > 1000 nM; Activity (Mus musculus): Non-toxic; pIC50 (Toxoplasma gondii [8]): 6.90; IC90 (Toxoplasma gondii [8]): 125 nM; Activity (Toxoplasma gondii [11]): Active
COc1c(C)c2c(c(O)c1C/C=C(\C)CCC(=O)O)C(=O)OC2			growth inhibition (GI) (Toxoplasma gondii [4]): Active
